In ChEMBL document CHEMBL1125418, “Antimycobacterial activity of a series of pyrazinoic acid esters” (1992) one finds MIC data, which are given here for 1 compound.

In brackets after ≈: the same amount, converted by molar mass.

What all share (type): functional
In assay [1] the test system is Mycobacterium tuberculosis. Put plainly: In vitro activity against Mycobacterium tuberculosis (strain type-BUR) at pH 5.8. In a few lines:
(§1)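 Middlebrook 7H10 agar plus 10% OADC at pH 5.8 in compartmented plates, with serial twofold dilutions from 200 to 3.12 µg/mL. Plates were prepared 24–48 h before use and stored at 4 °C. A drug-free compartment was included per isolate. Incubation was 37 °C for 4 weeks. MIC was the lowest level producing 99% (2 log) inhibition of growth.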

Assay [2] deals with Mycobacterium tuberculosis. Briefly: In vitro activity against Mycobacterium strain LEL (Mycobacterium tuberculosis). Conditions: Mycobacterium tuberculosis; read-out: MIC.
Assay [3] deals with Mycobacterium tuberculosis. Put plainly: In vitro activity against Mycobacterium strain DOL (Mycobacterium tuberculosis). Conditions: Mycobacterium tuberculosis; read-out: MIC.
Assay [4] relates to Mycobacterium tuberculosis. Put plainly: In vitro activity against Mycobacterium strain MCQ (Mycobacterium tuberculosis). In a few lines: (§2)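 Agar dilution in compartmented plates of Middlebrook 7H10 agar with 10% OADC, adjusted to pH 5.8 or pH 6.6. Twofold compound dilutions spanned 200–3.12 µg/mL. Plates were made 24–48 h ahead and held at 4 °C. MIC (µg/mL) was the lowest concentration giving 99% (2 log) growth inhibition.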

Assay [5] concerns Mycobacterium tuberculosis. Briefly: In vitro activity against Mycobacterium strain ATCC 35828 (Mycobacterium tuberculosis). In a few lines: as §2
The test system of assay [6] is Mycobacterium tuberculosis. Briefly: In vitro inhibitory activity against Mycobacterium tuberculosis (strain type-H37Rv) at pH 6.6. Conditions: Mycobacterium tuberculosis; read-out: MIC.
Assay [7] deals with Mycobacterium tuberculosis. Briefly: In vitro activity against Mycobacterium strain GLA (Mycobacterium tuberculosis). Conditions: Mycobacterium tuberculosis; read-out: MIC.
The subject of assay [8] is Mycobacterium tuberculosis. Briefly: In vitro inhibitory activity against Mycobacterium tuberculosis (strain type-ATCC 35828) pH 6.6. In a few lines: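 Twofold serial dilutions (200–3.12 µg/mL) in 7H10 agar with 10% OADC enrichment at pH 6.6, in compartmented plates. Plates were stored at 4 °C and used within 24–48 h. A no-drug compartment served as control for each isolate. Plates were incubated for 4 weeks at 37 °C. MIC was the lowest concentration giving 99% (2 log) growth inhibition.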

Assay [9] relates to Mycobacterium kansasii. Briefly: In vitro inhibitory activity against Mycobacterium kansasii (strain type-SWK)at pH 5.8. In a few lines: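 Pyrazinamide-resistant isolate SWK tested on Middlebrook 7H10 agar plus 10% OADC adjusted to pH 5.8. Compartmented plates hold 2-fold dilutions from 200 to 3.12 µg/mL, prepared 24–48 h before use and kept at 4 °C, with a drug-free compartment. Incubation was 37 °C for 4 weeks. MIC is the lowest level causing 99% (2 log) growth inhibition.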

Assay [10] has as its system Mycobacterium kansasii. Briefly: In vitro activity against Mycobacterium strain SCH (Mycobacterium kansasii). In a few lines: (§3)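 Agar dilution MIC against pyrazinamide-resistant clinical isolates on Middlebrook 7H10 agar with 10% OADC at pH 5.8 or pH 6.6. Serial 2-fold dilutions span 200–3.12 µg/mL in compartmented plates made 24–48 h ahead and stored at 4 °C. Each isolate has a drug-free control. Plates were incubated at 37 °C for 4 weeks. MIC is the lowest concentration giving 99% (2 log) growth inhibition.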

The subject of assay [11] is Mycobacterium kansasii. Briefly: In vitro inhibitory activity against Mycobacterium kansasii (strain type-SWK) pH 6.6. In a few lines:
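MIC for pyrazinamide-resistant isolate SWK by agar dilution in Middlebrook 7H10 with 10% OADC at pH 6.6. Serial 2-fold dilutions run 200–3.12 µg/mL in compartmented plates prepared 24–48 h in advance and stored at 4 °C. A drug-free control is included. Plates were held at 37 °C for 4 weeks. The endpoint is 99% (2 log) inhibition of growth.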

The test system of assay [12] is Mycobacterium tuberculosis. Put plainly: In vitro activity against Mycobacterium strain BAK (Mycobacterium tuberculosis). Conditions: Mycobacterium tuberculosis; read-out: MIC.
The subject of assay [13] is Mycobacterium tuberculosis. Briefly: In vitro inhibitory activity against Mycobacterium tuberculosis (strain type-ATCC 35828)at pH 5.8. In a few lines:
as §1

In assay [14] the test system is Mycobacterium tuberculosis. Put plainly: In vitro activity against Mycobacterium strain DUB (Mycobacterium tuberculosis). Conditions: Mycobacterium tuberculosis; read-out: MIC.
For assay [15], the system named is Mycobacterium kansasii. Briefly: In vitro activity against Mycobacterium strain SWK (Mycobacterium kansasii). In a few lines:
as §3

The test system of assay [16] is Mycobacterium tuberculosis. Put plainly: In vitro activity against Mycobacterium strain BUR (Mycobacterium tuberculosis). In a few lines: as §2
Assay [17] relates to Mycobacterium tuberculosis. Briefly: In vitro activity against Mycobacterium strain WOO (Mycobacterium tuberculosis). In a few lines: as §2
Assay [18] has as its system Mycobacterium tuberculosis. Put plainly: In vitro activity against Mycobacterium strain ING (Mycobacterium tuberculosis). In a few lines:
as §2

For assay [19], the system named is Mycobacterium tuberculosis. Put plainly: In vitro activity against Mycobacterium strain SMA (Mycobacterium tuberculosis). Conditions: Mycobacterium tuberculosis; read-out: MIC.
For assay [20], the system named is Mycobacterium tuberculosis. Briefly: In vitro activity against Mycobacterium strain DOU (Mycobacterium tuberculosis). In a few lines: as §2
For assay [21], the system named is Mycobacterium tuberculosis. Put plainly: In vitro activity against Mycobacterium strain CES (Mycobacterium tuberculosis). In a few lines:
as §2

The test system of assay [22] is Mycobacterium tuberculosis. Briefly: In vitro inhibitory activity against Mycobacterium tuberculosis (strain type-H37Rv) at pH 5.8. In a few lines: as §1

The term MIC denotes the lowest concentration found to suppress growth. Take `CN(C)CCOC(=O)c1cnccn1`: the MIC came to 25 mg/L (≈ 128 µM) in assay [1]; 25 mg/L (≈ 128 µM) in [2]; 12.5 mg/L (≈ 64 µM) in assay [3]; 25 mg/L (≈ 128 µM) in assay [4]; 50 mg/L (≈ 256 µM) in [5]; 100 mg/L (≈ 512 µM) in assay [6]. Also, the MIC in [7] was 25 mg/L (≈ 128 µM); in [8], over 200 mg/L; in the assay on Mycobacterium kansasii [9] it was 200 mg/L (≈ 1020 µM); against Mycobacterium kansasii [10], 50 mg/L (≈ 256 µM); in the assay with Mycobacterium kansasii [11], over 200 mg/L; in assay [12] it was 25 mg/L (≈ 128 µM). Moreover, the MIC in assay [13] was found to be 25 mg/L (≈ 128 µM); in assay [14], 25 mg/L (≈ 128 µM); with Mycobacterium kansasii [15], 100 mg/L (≈ 512 µM); in assay [16], 25 mg/L (≈ 128 µM); in [17], 25 mg/L (≈ 128 µM); in assay [18], 25 mg/L (≈ 128 µM). For the same compound, the MIC in assay [19] came to 25 mg/L (≈ 128 µM); in assay [20], 25 mg/L (≈ 128 µM); in [21], 25 mg/L (≈ 128 µM); in assay [22] it was 12.5 mg/L (≈ 64 µM).
